Source: ChEMBL document CHEMBL4689842, “EUbOPEN Chemogenomics Library wave 1” (2021)

What was measured:
Format in all cases: toxicity, cell-based
[1] = system: HEK-293T; test: Multiplex assay against HEK293T; conditions: human;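 on Population Tubulin-Different-Phenotype (%): share of the cells with healthy nuclei that show this phenotype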
Summary of the method: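 Compound was added to live cells that had been stained at seeding with Hoechst33342, BioTracker Green Microtubule Cytoskeleton Dye, MitoTracker Red and Annexin V Alexa Fluor 680, and imaging followed on a CQ1 microscope at 37°C and 5% CO2. CellPathfinder machine-learning gating divided cells into Hoechst high-intensity objects or normal cells, normal cells into healthy, pyknosed or fragmented nuclei, and pyknosed cells into mitotic or apoptotic. Tubulin, mitochondrial-mass and membrane-permeability phenotypes are per cents of healthy-nucleus cells.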

[2] = system: HEK-293T; test: Incucyte cell viability with HEK293T; conditions: human, 10 µM, compound concentration 10 uM; further: filed as whole numbers so only -1 and 0 and 1 occur
[3] = system: Fibroblast; test: Incucyte cell viability with human fibroblast; conditions: 10 µM, compound concentration 10 uM; further: filed as whole numbers so only -1 and 0 and 1 occur
[4] = 12 h, 1 µM, compound concentration 1 uM, replicate 1
[5] = 12 h, 1 µM, compound concentration 1 uM, replicate 2
[6] = 12 h, 10 µM, compound concentration 10 uM, replicate 1
[7] = 12 h, 10 µM, compound concentration 10 uM, replicate 2
[8] = 24 h, 1 µM, compound concentration 1 uM, replicate 1
[9] = 24 h, 1 µM, compound concentration 1 uM, replicate 2
[10] = 24 h, 10 µM, compound concentration 10 uM, replicate 1
[11] = 24 h, 10 µM, compound concentration 10 uM, replicate 2
[12] = 12 h, replicate number 1, timepoint 12 hours
[13] = 18 h, replicate number 1, timepoint 18 hours
[14] = 24 h, replicate number 1, timepoint 24 hours

## CNC(=O)c1cc(Oc2ccc(NC(=O)Nc3cc(C(C)(C)C)nn3-c3ccc4ncccc4c3)c(F)c2)ccn1 [REBASTINIB]
[1]; [4]
  Population Apoptotic (%): 22%
  Population Fragmented Nuclei (%): 22%
  Population Healthy Nuclei (%): 66%
  Population Hoechst High Intensity Objects (%): 15%
  Population Membrane Permeable-Phenotype (%): 11%
  Population Mitochondria Different-Phenotype (%): 4%
  Population Mitotic Cells (%): 77%
  Population Normal (%): 84%
  Population Pyknosed Nuclei (%): 10%
  Population Tubulin-Different-Phenotype (%): 3%
  Total Cell Count: 638
[1]; [5]
  Population Apoptotic (%): 11%
  Population Fragmented Nuclei (%): 11%
  Population Healthy Nuclei (%): 85%
  Population Hoechst High Intensity Objects (%): 4%
  Population Membrane Permeable-Phenotype (%): 7%
  Population Mitochondria Different-Phenotype (%): 3%
  Population Mitotic Cells (%): 88%
  Population Normal (%): 95%
  Population Pyknosed Nuclei (%): 3%
  Population Tubulin-Different-Phenotype (%): 6%
  Total Cell Count: 1893
[1]; [6]
  Population Apoptotic (%): 29%
  Population Fragmented Nuclei (%): 11%
  Population Healthy Nuclei (%): 41%
  Population Hoechst High Intensity Objects (%): 16%
  Population Membrane Permeable-Phenotype (%): 13%
  Population Mitochondria Different-Phenotype (%): 34%
  Population Mitotic Cells (%): 70%
  Population Normal (%): 83%
  Population Pyknosed Nuclei (%): 46%
  Population Tubulin-Different-Phenotype (%): 88%
  Total Cell Count: 515
[1]; [7]
  Population Apoptotic (%): 35%
  Population Fragmented Nuclei (%): 3%
  Population Healthy Nuclei (%): 78%
  Population Hoechst High Intensity Objects (%): 6%
  Population Membrane Permeable-Phenotype (%): 9%
  Population Mitochondria Different-Phenotype (%): 55%
  Population Mitotic Cells (%): 64%
  Population Normal (%): 93%
  Population Pyknosed Nuclei (%): 18%
  Population Tubulin-Different-Phenotype (%): 97%
  Total Cell Count: 672
[1]; [8]
  Population Apoptotic (%): 13%
  Population Fragmented Nuclei (%): 19%
  Population Healthy Nuclei (%): 74%
  Population Hoechst High Intensity Objects (%): 12%
  Population Membrane Permeable-Phenotype (%): 23%
  Population Mitochondria Different-Phenotype (%): 2%
  Population Mitotic Cells (%): 86%
  Population Normal (%): 87%
  Population Pyknosed Nuclei (%): 5%
  Population Tubulin-Different-Phenotype (%): 3%
  Total Cell Count: 727
[1]; [9]
  Population Apoptotic (%): 3%
  Population Fragmented Nuclei (%): 28%
  Population Healthy Nuclei (%): 69%
  Population Hoechst High Intensity Objects (%): 8%
  Population Membrane Permeable-Phenotype (%): 9%
  Population Mitochondria Different-Phenotype (%): 0%
  Population Mitotic Cells (%): 96%
  Population Normal (%): 91%
  Population Pyknosed Nuclei (%): 1%
  Population Tubulin-Different-Phenotype (%): 7%
  Total Cell Count: 2966
[1]; [10]
  Population Apoptotic (%): 46%
  Population Fragmented Nuclei (%): 14%
  Population Healthy Nuclei (%): 44%
  Population Hoechst High Intensity Objects (%): 15%
  Population Membrane Permeable-Phenotype (%): 8%
  Population Mitochondria Different-Phenotype (%): 58%
  Population Mitotic Cells (%): 53%
  Population Normal (%): 84%
  Population Pyknosed Nuclei (%): 40%
  Population Tubulin-Different-Phenotype (%): 92%
  Total Cell Count: 485
[1]; [11]
  Population Apoptotic (%): 43%
  Population Fragmented Nuclei (%): 3%
  Population Healthy Nuclei (%): 81%
  Population Hoechst High Intensity Objects (%): 5%
  Population Membrane Permeable-Phenotype (%): 7%
  Population Mitochondria Different-Phenotype (%): 63%
  Population Mitotic Cells (%): 56%
  Population Normal (%): 94%
  Population Pyknosed Nuclei (%): 15%
  Population Tubulin-Different-Phenotype (%): 98%
  Total Cell Count: 674
[2]; 0 h, replicate number 2, timepoint 0 hours
  Growth Rate: 0
[2]; 6 h, replicate number 1, timepoint 6 hours
  Growth Rate: 0
[2]; [12]
  Growth Rate: 0
[2]; [13]
  Growth Rate: 0
[2]; [14]
  Growth Rate: 0
[3]; 0 h, replicate number 1, timepoint 0 hours
  Growth Rate: 0
[3]; 6 h, replicate number 2, timepoint 6 hours
  Growth Rate: 1
[3]; [12]
  Growth Rate: 0
[3]; [13]
  Growth Rate: 0
[3]; [14]
  Growth Rate: 0
